Experimental findings from ChEMBL document CHEMBL4049414, “Can We Make Small Molecules Lean? Optimization of a Highly Lipophilic TarO Inhibitor” (J Med Chem, 2017) are described below.

Data set [1] concerns Staphylococcus aureus. Briefly: Growth inhibition of methicillin-resistant Staphylococcus aureus COL after 20 hrs. The gist of the method:
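MRSA COL grown with compound alone, with no antibiotic added. Growth read by OD600. The value is the minimum concentration that inhibits 95% of growth (iMITC95).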

The test system of data set [2] is Staphylococcus aureus subsp. aureus COL. Briefly: Inhibition of methicillin-resistant Staphylococcus aureus COL TarO assessed as compound concentration required for potentiation of imipenem-mediated bacterial growth inhibition by 95% after 20 hrs. An outline of the steps: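 MRSA COL grown with compound in the presence of imipenem at 4 μg/mL. Growth read by OD600. The value is the minimum concentration that inhibits 95% of growth (sMITC95).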

Data set [3] in a line: Inhibition of TarO in methicillin-resistant Staphylococcus aureus membranes assessed as reduction in C55-P-P-GlcNAc production using C55-P as substrate in presence of UDP-GlcNAc by LC-MS analysis.
The test system of data set [4] is Staphylococcus aureus. Briefly: Potentiation of imipenem-induced antibacterial activity against methicillin-resistant Staphylococcus aureus COL MB 5393 infected in neutropenic balb/c mouse assessed as reduction in bacterial burden in kidney at 10 mg/kg, sc administered three times per day at 2, 5 and 8 hrs post challenge cotreated with imipenem measured 24 hrs post challenge. In kind it is functional, organism-based.

Data set [5] in a line: AUC (0 to infinity) in rat at 1 mg/kg, iv. In kind it is ADME, organism-based. Further details: dose 1 mg/kg, time infinity, route intravenous. To be noted: in vivo.
A short description of data set [6]: Solubility of the compound in PBS buffer. It is filed as physicochemical.
Data set [7] is filed under the species Homo sapiens. The data set can be described thus: Inhibition of adenosine transporter (unknown origin) at 10 uM relative to control.
Data set [8] is filed under the species Homo sapiens. Briefly: Inhibition of PAF (unknown origin) at 10 uM relative to control.
The target in data set [9] is Histamine H2 receptor (Homo sapiens) (UniProt P25021). The data set can be described thus: Inhibition of H2 receptor (unknown origin) at 10 uM relative to control.
Chain of Histamine H2 receptor (Homo sapiens) (P25021 whole entry): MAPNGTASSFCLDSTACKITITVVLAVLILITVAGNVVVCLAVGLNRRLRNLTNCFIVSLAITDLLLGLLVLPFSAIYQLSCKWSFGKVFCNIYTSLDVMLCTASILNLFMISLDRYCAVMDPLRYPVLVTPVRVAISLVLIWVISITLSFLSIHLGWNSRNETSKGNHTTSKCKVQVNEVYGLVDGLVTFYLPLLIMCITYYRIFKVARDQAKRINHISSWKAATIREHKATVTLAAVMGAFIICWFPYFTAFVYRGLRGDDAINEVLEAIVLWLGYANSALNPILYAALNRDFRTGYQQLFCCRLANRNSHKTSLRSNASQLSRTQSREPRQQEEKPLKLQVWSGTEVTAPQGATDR
A short description of data set [10]: Clearance in rat at 1 mg/kg, iv. It is filed as ADME, organism-based. Conditions: in vivo.
Data set [11] concerns the target Mitogen-activated protein kinase 3 (Homo sapiens) (UniProt P27361). Briefly: Inhibition of ERK1 (unknown origin) at 10 uM relative to control.
Data set [12] is described as follows: Terminal half life in rat at 1 mg/kg, iv. It is filed as ADME, organism-based. To be noted: in vivo, read-out: beta t1/2 (converted).
A short description of data set [13]: Volume of distribution at steady state in rat at 1 mg/kg, iv. It is filed as ADME, organism-based. Conditions: in vivo, read-out: Vdss.
The species named for data set [14] is Homo sapiens. Briefly: Inhibition of TBOB binding to GABA-A receptor (unknown origin) at 10 uM relative to control.
Data set [15] has as its target Cannabinoid receptor 1 (Homo sapiens) (UniProt P21554). Briefly: Inhibition of CB1 receptor (unknown origin) at 10 uM relative to control.
The nature of data set [16]: AUC (0 to 24 hrs) in mouse at 100 mg/kg, po. It is filed as ADME, organism-based. Further details: time < 24 hr, dose 100 mg/kg, route oral. Conditions: in vivo.
Data set [17] in a line: Inhibition of methicillin-resistant Staphylococcus aureus COL TarO assessed as suppression of bacteriophage K-mediated cell lysis. Also on record: species or system Staphylococcus aureus subsp. aureus COL.
The nature of data set [18]: Inhibition of methicillin-resistant Staphylococcus aureus COL TarO assessed as late stage targocil suppression after 20 hrs. Further details: species or system Staphylococcus aureus subsp. aureus COL.
Data set [19] has as its system Staphylococcus aureus. The data set can be described thus: Antibacterial activity against methicillin-resistant Staphylococcus aureus COL MB 5393 infected in balb/c mouse assessed as reduction in bacterial burden in kidney at 5 mg/kg, sc administered 2 to 8 hrs post challenge measured 24 hrs post challenge. It is filed as functional, organism-based.

≈ marks a conversion by molar mass, not a printed value. Calls of active or inactive are those of the source. The rule behind the calls is not given here.

Chain of Mitogen-activated protein kinase 3 (Homo sapiens) (P27361 whole entry): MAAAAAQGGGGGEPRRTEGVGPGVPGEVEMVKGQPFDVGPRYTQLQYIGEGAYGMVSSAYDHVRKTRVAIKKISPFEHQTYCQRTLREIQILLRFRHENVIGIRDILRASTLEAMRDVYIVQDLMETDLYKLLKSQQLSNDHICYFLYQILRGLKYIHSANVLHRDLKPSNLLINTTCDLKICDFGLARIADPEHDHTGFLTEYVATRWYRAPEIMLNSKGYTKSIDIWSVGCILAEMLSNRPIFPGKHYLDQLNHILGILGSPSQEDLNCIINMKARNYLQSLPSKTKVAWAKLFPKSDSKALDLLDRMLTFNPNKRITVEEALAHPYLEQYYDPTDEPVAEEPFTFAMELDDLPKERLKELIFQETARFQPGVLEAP
Chain of Cannabinoid receptor 1 (Homo sapiens) (P21554 whole entry): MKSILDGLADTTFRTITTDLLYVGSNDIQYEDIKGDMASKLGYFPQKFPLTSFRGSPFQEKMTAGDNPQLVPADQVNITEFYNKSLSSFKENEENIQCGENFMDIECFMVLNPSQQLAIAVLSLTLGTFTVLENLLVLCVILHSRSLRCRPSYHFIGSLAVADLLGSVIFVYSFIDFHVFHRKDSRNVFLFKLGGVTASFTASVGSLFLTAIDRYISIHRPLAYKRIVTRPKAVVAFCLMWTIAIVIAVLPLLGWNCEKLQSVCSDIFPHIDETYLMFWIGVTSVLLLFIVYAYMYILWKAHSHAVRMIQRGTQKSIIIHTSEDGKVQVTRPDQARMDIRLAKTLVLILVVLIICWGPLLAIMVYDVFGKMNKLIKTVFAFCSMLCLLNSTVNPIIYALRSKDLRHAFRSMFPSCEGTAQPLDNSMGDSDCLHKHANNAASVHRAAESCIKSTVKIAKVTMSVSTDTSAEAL

In the case of `O=C(O)C[C@H]1[C@@H](c2cc(F)cc(C(F)(F)F)c2)OC(=O)N1C(=O)NCc1cncc2ccccc12`, the figures for the MITC95 (in the data set with Staphylococcus aureus [1]; in data set [2]) were greater than 200 µM and greater than 200000 nM, respectively. The IC50 in [3] is greater than 200000 nM.
With `C[C@H]1[C@@H](c2cc(C(F)(F)F)cc(C(F)(F)F)c2)OC(=O)N1C(=O)NCc1cncc2cccnc12`, the MITC95 in the data set on Staphylococcus aureus [1] is greater than 200 µM; in data set [2], 125 nM. Further, in data set [3], the IC50 came out at 12 nM.
`CC(=O)NC[C@H]1CN(c2ccc(N3CCOCC3)c(F)c2)C(=O)O1`: in the data set with Staphylococcus aureus [4], the result was Active.
For the compound `O=C(NCc1cncc2cccnc12)N1C(=O)O[C@H](c2cc(C(F)(F)F)cc(C(F)(F)F)c2)[C@@H]1CO`, the MITC95 in the data set with Staphylococcus aureus [1] is greater than 200 µM; in data set [2], 390 nM. Besides, the concentration for half-maximal inhibition (IC50) in [3] amounted to 142 nM.
In turn, `C[C@H]1[C@@H](c2cc(C(F)(F)F)cc(C(F)(F)F)c2)OC(=O)N1C(=O)Cc1cncc2ccccc12` gave an MITC95 with Staphylococcus aureus [1] greater than 200 µM. Also, the IC50 in [3] was 2500 nM.
Regarding `COc1cc(C(F)(F)F)cc([C@H]2OC(=O)N(C(=O)NCc3cncc4ccccc34)[C@H]2CO)n1`, the MITC95 with Staphylococcus aureus [1] was greater than 200 µM; in [2], 360 nM. Further, the IC50 in data set [3] turned out to be 80 nM.
Consider `C[C@H]1[C@@H](c2cc(C(F)(F)F)cc(C(F)(F)F)c2)OC(=O)N1CC(=O)Nc1cncc2ccccc12`, for which the MITC95 in data set [2] is greater than 200000 nM. Further, in data set [3], the IC50 is greater than 200000 nM.
`COc1cc(C(F)(F)F)cc([C@H]2OC(=O)N(C(=O)NCc3cncc4cccnc34)[C@H]2CO)n1`: the AUC(0-inf) in data set [5] is 0.95 µM·h. For the same compound, in [6], the solubility came to 94 µM (≈ 44.9 µg/mL). Moreover, the inhibition entry (in the data set listed under Homo sapiens [7]; in the data set filed under Homo sapiens [8]; in data set [9]; in data set [11]; in the data set listed under Homo sapiens [14]; in data set [15]) was “inactive” in each case. The MITC95 in the data set with Staphylococcus aureus [1] is greater than 200 µM; in data set [2], 900 nM. This compound came in with a clearance in [10] of 36.8 mL/min/kg. Besides, the half-life in data set [12] is 28.8 min. For the same compound, in [13], the Vd worked out at 1.2 L/kg. In addition, the IC50 in data set [3] turned out to be 880 nM.
In turn, `C[C@H]1[C@@H](c2cc(C(F)(F)F)cc(C(F)(F)F)c2)OC(=O)N1C(=O)CCc1cncc2ccccc12` gave an AUC(0-t) at 24 h in data set [16] of 1.7 µM·h. The inhibition (in the data set filed under Homo sapiens [7]; in the data set listed under Homo sapiens [8]; in data set [9]; in [11]; in the data set filed under Homo sapiens [14]; in [15]) was greater than 50% each time. In addition, the MITC95 in the data set on Staphylococcus aureus [1] was greater than 200 µM; in [2], 23 nM. Also, the IC50 in data set [3] amounted to 24 nM.
Regarding `C[C@H]1[C@@H](c2cc(C(F)(F)F)cc(C(F)(F)F)c2)OC(=O)N1C(=O)CCCc1cccc2ccccc12`, the figures for the MITC95 (in the data set with Staphylococcus aureus [1]; in data set [2]) were greater than 200 µM and 125 nM, respectively. Besides, the IC50 in [3] was 28 nM.
On to `C[C@H]1[C@@H](c2cc(C(F)(F)F)cc(C(F)(F)F)c2)OC(=O)N1C(=O)NCc1cncc2ccccc12`, for which the results for the MITC95 (in the data set on Staphylococcus aureus [1]; in data set [2]) were greater than 200 µM and 31 nM, respectively. The half-inhibitory concentration (IC50) in [17] worked out at 94 nM; in [18], 191 nM; in [3] it was 29 nM.
Take `O=C(O)[C@H]1[C@@H](c2cccc(C(F)(F)F)c2)OC(=O)N1C(=O)NCc1cncc2ccccc12`: the MITC95 in the data set with Staphylococcus aureus [1] is greater than 200 µM; in [2] it was greater than 200000 nM. The IC50 in data set [3] is greater than 200000 nM.
In the case of `O=C(NCc1cncc2ccccc12)N1C(=O)O[C@H](c2cccc(C(F)(F)F)c2)[C@@H]1CO`, the MITC95 in the data set on Staphylococcus aureus [1] is greater than 200 µM; in data set [2], 650 nM. For the same compound, the IC50 in [3] stood at 300 nM.
The corresponding values for `O=C(NCc1cncc2ccccc12)N1C(=O)O[C@H](c2cc(F)cc(C(F)(F)F)c2)[C@@H]1CCO` are greater than 200 µM, 18000 nM and 4700 nM.
With `COc1cc(C(F)(F)F)cc([C@H]2OC(=O)N(C(=O)NCc3cncc4cccnc34)[C@H]2C)n1`, the solubility in [6] was found to be 32 µM (≈ 14.8 µg/mL). Besides, the figures for the MITC95 (in the data set with Staphylococcus aureus [1]; in [2]) were greater than 200 µM and 375 nM, respectively. Further, the half-inhibitory concentration (IC50) in data set [17] was 600 nM; in [18] it was 200 nM; in [3], 260 nM.
Take `C[C@H]1[C@@H](c2cc(F)cc(C(F)(F)F)c2)OC(=O)N1C(=O)NCc1cncc2ccccc12`: the results for the MITC95 (in the data set on Staphylococcus aureus [1]; in [2]) were greater than 200 µM and 125 nM, respectively. For the same compound, the IC50 in data set [3] worked out at 25 nM.
The corresponding values for `C[C@H]1[C@@H](c2cccc(C(F)(F)F)c2)OC(=O)N1C(=O)NCc1cncc2cccnc12` are greater than 200 µM, 970 nM and 402 nM.
On to `C[C@H]1[C@@H](c2ccccn2)OC(=O)N1C(=O)NCCc1cccc2ccccc12`, for which the MITC95 in data set [2] was greater than 200000 nM. In data set [3], the IC50 amounted to 16000 nM.
Take `C[C@H]1[C@@H](c2cc(C(F)(F)F)cc(C(F)(F)F)c2)OC(=O)N1CCCc1cccc2ccccc12`: the IC50 in [3] is 38 nM.
In the case of `C[C@H]1[C@@H](c2cc(C(F)(F)F)cc(C(F)(F)F)c2)OC(=O)N1CCC(=O)N1CCOc2ccccc21`, the MITC95 in data set [2] is greater than 200000 nM. Further, in data set [3], the IC50 was greater than 200000 nM.
Consider `C[C@H]1[C@@H](c2cc(C(F)(F)F)cc(C(F)(F)F)c2)OC(=O)N1C(=O)Cc1cccc2ccccc12`, for which, in data set [6], the solubility was less than 1 µM. The MITC95 in the data set on Staphylococcus aureus [1] is greater than 200 µM; in [2] it was 900 nM. Besides, the IC50 in [3] was 125 to 171 nM.
In the case of `O=C(NCc1cncc2ccccc12)N1C(=O)O[C@H](c2cc(C(F)(F)F)cc(C(F)(F)F)c2)[C@@H]1CO`, the values for the MITC95 (in the data set with Staphylococcus aureus [1]; in [2]) were greater than 200 µM and 220 nM, respectively. For the same compound, the IC50 is 1260 nM in [17], 496 nM in [18] and 170 to 174 nM in [3].
For `C[C@H]1[C@@H](c2cc(C(F)(F)F)ccn2)OC(=O)N1C(=O)NCc1cncc2ccccc12`, the MITC95 in the data set with Staphylococcus aureus [1] is greater than 200 µM; in data set [2], 6250 nM. Further, in [3], the IC50 turned out to be 5300 nM.
The corresponding values for `C[C@H]1[C@@H](c2cc(C(F)(F)F)cc(C(F)(F)F)c2)OC(=O)N1C(=O)CCc1cccc2ccccc12` are greater than 200 µM, 15 nM and 9 nM.
As for `O=C(NCc1cncc2ccccc12)N1C(=O)O[C@H](c2cc(F)cc(C(F)(F)F)c2)[C@@H]1CO`, the MITC95 with Staphylococcus aureus [1] was greater than 200 µM; in [2] it was 320 nM. Also, the IC50 in data set [3] is 210 nM.
`C[C@@H](O)[C@H]1C(=O)N2C(C(=O)O)=C(SCCNC=N)C[C@H]12`: the result with Staphylococcus aureus [19] was inactive.

Broadly, the IC50 is the concentration needed to halve the response being measured. What is called AUC(0-inf) is the area under the concentration-time curve extrapolated to infinity. By solubility is commonly meant the concentration that dissolves in the medium under given conditions. Broadly, the inhibition is the share of the control response that was lost under treatment. The term clearance denotes the volume of plasma or blood freed of the substance per unit of time. One may read the AUC(0-t) as exposure summed from dosing to a finite time, without extrapolation to infinity. The low end stands for less exposure, the high end for more exposure.
